The record followed here is ChEMBL document CHEMBL5321273, “Bicyclic Peptide Library Screening for the Identification of Gαi Protein Modulators” (J Med Chem, 2023).

Usually pKd stands for the negative decadic logarithm of the Kd, by convention in mol/L. What is called pIC50 is the negative decadic logarithm of the IC50, by convention in mol/L.

Molecules are shown by their SMILES. pIC50, pKd: −log10 of the molar value. Active and inactive are the calls of the source. No cut-off for these calls is given here.

Data set [1] has as its system HeLa. Put plainly: Cytotoxicity against human HeLa cells assessed as reduction in cell viability upto 80 uM incubated for overnight by MTT assay. It is filed as toxicity, cell-based. For orientation: Tetrazolium dyes change colour on reduction, which living cells bring about.
In data set [2] the test system is HeLa. Put plainly: Modulation of Galphai in isoproterenol-stimulated human HeLa cells assessed as effect on cAMP level at 2.5 to 5 uM incubated for 30 mins by BRET analysis relative to control. It is filed as cell-based. The conditions noted are these: dose 2.5-5 µM. The method, boiled down: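 CAMYEL BRET in HeLa cells transfected with β2-AR plus modified CAMYEL; peptide (10, 5, 2.5 μM final) 30 min RT in pH 8.0 assay buffer; IBMX 100 μM + CTZ 10 μM, 7 min read; isoproterenol added, BRET 15 min; AUC normalized to untreated; triplicates.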
A general note: cAMP levels reflect the balance of adenylyl cyclase and phosphodiesterase activity.

Data set [3] has as its system HeLa. Put plainly: Modulation of Galphai in forskolin-stimulated human HeLa cells assessed as adenylyl cyclase mediated decrease in cAMP level at 2.5 to 10 uM incubated for 30 mins by BRET analysis relative to control. It is filed as cell-based. The conditions noted are these: dose 2.5-10 µM. The method, boiled down:
(§1)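 HeLa cells in DMEM/10% FBS transfected with Gαi(C351I) or pcDNA plus modified CAMYEL cAMP BRET sensor; replated 40K/well; peptide (10, 5, 2.5 μM final, assay buffer pH 8.0) 30 min RT; 100 μM IBMX + 10 μM CTZ added, luminescence 7 min; then Fsk, BRET 15 min; AUC normalized to no-peptide; triplicates.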

The target of data set [4] is T1, Guanine nucleotide-binding protein G(i) subunit alpha-1 (Homo sapiens, UniProt P63096). Nature of the data set: Binding affinity to N-terminal 6His-tagged GMPPNP-bound Galphai1 (unknown origin) expressed in Escherichia coli BL21 (DE3) assessed as dissociation constant by SPR analysis. The method, boiled down:
(§2)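 SPR: Gαi1 loaded with GDP or GMPPNP immobilized on sensor chip by amine coupling; peptides flowed over at varying concentrations; KD determined. Reverse orientation (peptide immobilized, protein flowed) also run.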
On the technique in general: In SPR one partner is held on a chip, and binding of the other changes the refractive index at the surface.

Data set [5] concerns NG108-15. Put plainly: Modulation of Galphai in DADLE/forskolin-stimulated NG108-15 cell membrane expressing human beta2-AR co-expressing […] receptor assessed as decrease in cAMP level at 10 uM relative to control. It counts as cell membranes. Also on record: scale not given: the % may be the effect or the level left. In a few lines:
(§3)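 Cell-free AC assay on membranes from NG108–15 hybrid cells stably expressing human β2-AR; peptides 10 μM; cAMP production stimulated with Fsk or Fsk + DADLE; read by ELISA; values as percent of untreated control; n = 3, SD.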

For data set [6], the target named is T1, Guanine nucleotide-binding protein G(i) subunit alpha-1. Put plainly: Binding affinity to N-terminal 6His-tagged GDP-bound Galphai1 (unknown origin) expressed in Escherichia coli BL21 (DE3) assessed as dissociation constant by SPR analysis. In a few lines: as §2
For data set [7], the system named is HeLa. Nature of the data set: Modulation of Galphai in forskolin-stimulated human HeLa cells assessed as adenylyl cyclase mediated increase in cAMP level at 2.5 uM incubated for 30 mins by BRET analysis relative to control. It is filed as cell-based. The method, boiled down: as §1
In data set [8] the test system is NG108-15. Nature of the data set: Modulation of Galphai in forskolin-stimulated NG108-15 cell membrane expressing human beta2-AR co-expressing […] receptor assessed as increase in cAMP level at 10 uM relative to control. It counts as cell membranes. In a few lines: as §3
For data set [9], the system named is NG108-15. Put plainly: Modulation of Galphai in forskolin/DADLE-stimulated NG108-15 cell membrane expressing human beta2-AR co-expressing mu-opioid receptor assessed as increase in cAMP level at 10 uM relative to control. It counts as cell membranes. The method, boiled down: as §3
In data set [10] the test system is HeLa. Put plainly: Modulation of Galphai in human HeLa cells assessed as hetero-trimer reassociation by measuring effect on phosphorylated Akt level at 2.5 uM incubated for 30 mins by immunoblotting analysis. It is filed as cell-based.
Data set [11] relates to HeLa. Nature of the data set: Modulation of Galphai in human HeLa cells assessed as hetero-trimer reassociation by measuring effect on total Akt level at 2.5 uM incubated for 30 mins by immunoblotting analysis. It is filed as cell-based.
The nature of data set [12]: Modulation of Galphai in human HeLa cells assessed as increase in cAMP level incubated for 30 mins followed by forskolin stimulation measured after 30 mins by TR-FRET analysis. It counts as cell-based. The conditions noted are these: 0.5 h. The method, boiled down: (§4)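 Endpoint intracellular cAMP by TR-FRET (LANCE Ultra cAMP kit) in HeLa cells incubated with a range of peptide concentrations, then Fsk-stimulated or unstimulated; cAMP quantified against a cAMP standard curve.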

The nature of data set [13]: Stability in human plasma at 1 mM measured upto 180 mins by HPLC analysis. It is filed as ADME, cell-free. The conditions noted are these: 3 h, 1000 µM.
In data set [14] the test system is HeLa. Put plainly: Modulation of Galphai in human HeLa cells assessed as increase in cAMP level at 2.5 uM incubated for 30 mins followed by forskolin stimulation measured after 30 mins by TR-FRET analysis relative to control. It is filed as cell-based. Particulars: filed as modulator, time 60.0 min. The method, boiled down:
as §4

Data set [15] concerns HeLa. Put plainly: Modulation of Galphai in human HeLa cells assessed as hetero-trimer reassociation by measuring effect on total ERK level at 2.5 uM incubated for 30 mins by immunoblotting analysis. It is filed as cell-based.
The test system of data set [16] is HeLa. Nature of the data set: Modulation of Galphai in human HeLa cells assessed as hetero-trimer reassociation by measuring effect on phosphorylated ERK level at 2.5 uM incubated for 30 mins by immunoblotting analysis. It is filed as cell-based.
Data set [17] deals with HeLa. Nature of the data set: Modulation of Galphai in human HeLa cells assessed as hetero-trimer reassociation by measuring decrease in free Galphai monomer level at 2.5 uM incubated for 30 mins by BRET analysis. It is filed as cell-based. Particulars: filed as modulator. In a few lines:
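Gβγ release BRET: HeLa cells transfected with Venus-Gβ, Gγ and Rluc8-Gαi (500 ng each); peptide 2.5 μM 30 min RT; CTZ 10 μM added; BRET ratio from emission scan, AUC normalized to no-peptide; n = 3, S.E.M.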

In data set [18] the test system is HeLa. Put plainly: Modulation of Galphai in human HeLa cells assessed as hetero-trimer reassociation by measuring decrease in free G-beta/gamma dimer level at 2.5 uM incubated for 30 mins by BRET analysis. It is filed as cell-based. Particulars: filed as modulator. In a few lines:
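Free Gβγ BRET using Rluc-fused GRK3ct as biosensor in HeLa cells; 30 min incubation with 2.5 μM peptide or none; BRET signal normalized to untreated; n = 3, S.E.M., one-way ANOVA.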

T1 sequence (P63096 whole entry): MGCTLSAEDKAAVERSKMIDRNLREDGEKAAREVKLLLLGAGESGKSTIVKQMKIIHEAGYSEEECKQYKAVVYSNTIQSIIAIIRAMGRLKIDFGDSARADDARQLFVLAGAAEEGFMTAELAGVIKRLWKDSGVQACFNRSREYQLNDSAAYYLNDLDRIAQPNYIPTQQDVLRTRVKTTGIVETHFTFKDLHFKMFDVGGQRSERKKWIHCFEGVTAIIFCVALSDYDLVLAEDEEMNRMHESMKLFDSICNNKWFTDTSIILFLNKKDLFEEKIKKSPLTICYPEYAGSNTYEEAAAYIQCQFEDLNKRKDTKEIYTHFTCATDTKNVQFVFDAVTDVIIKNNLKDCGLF

In the case of `NCCCC[C@H](NC(=O)[C@@H]1CNC(=O)c2cc3cc(c2)C(=O)N[C@H](Cc2cccc4ccccc24)C(=O)N[C@H](Cc2ccccc2)C(=O)N2CCC[C@@H]2C(=O)N[C@@H](CCCNC3=O)C(=O)N2CCC[C@@H]2C(=O)N[C@H](CCCCN)C(=O)N2CCC[C@@H]2C(=O)N[C@@H](Cc2ccc(O)cc2)C(=O)N1)C(N)=O`, the results for the Activity result with HeLa [1] and in the data set on NG108-15 [5] (filed as modulator) were “Non-Toxic” and 40%, respectively. For the same compound, the outcome in the data set on HeLa [2] was inactive. Moreover, the result with HeLa [3] (filed as modulator) was Active. The pKd in data set [4] was 6.15; in data set [6], 5.30.
As for `N=C(N)NCCC[C@@H]1NC(=O)CNC(=O)[C@H](CO)NC(=O)c2cc3cc(c2)C(=O)NC[C@@H](C(=O)N[C@@H](CCCCN)C(N)=O)NC(=O)[C@@H](Cc2cccc4ccccc24)NC(=O)[C@H](Cc2ccc(O)cc2)NC(=O)[C@@H](CCCCN)NC(=O)[C@@H](Cc2cccc4ccccc24)NC(=O)[C@H](CCCNC3=O)NC1=O`, the Activity result in the data set with HeLa [1] was “Non-Toxic”. Also, in the data set on HeLa [3] (filed as modulator), the result was Active. In addition, the pKd in data set [6] is 4.61.
For the compound `CC[C@H](C)[C@@H]1NC(=O)c2cc3cc(c2)C(=O)NC[C@@H](C(=O)N[C@@H](CCCCN)C(N)=O)NC(=O)[C@H](Cc2c[nH]c4ccccc24)NC(=O)[C@@H](Cc2ccc4ccccc4c2)NC(=O)[C@@H](C(C)C)NC(=O)[C@H](CCCNC3=O)NC(=O)[C@@H](CC(N)=O)NC(=O)[C@@H](CC(C)C)NC1=O`, the result (with HeLa [7]; in the data set on NG108-15 [8]; in the data set with HeLa [3]; in the data set with NG108-15 [9]; in the data set with NG108-15 [5]; in [6]) was inactive. The Activity result in the data set with HeLa [1] is recorded as “Non-Toxic”.
As for `CC[C@H](C)[C@@H]1NC(=O)[C@@H](Cc2cccc3ccccc23)NC(=O)c2cc3cc(c2)C(=O)NC[C@@H](C(=O)N[C@@H](CCCCN)C(N)=O)NC(=O)[C@@H](C)NC(=O)[C@@H](Cc2ccccc2)NC(=O)[C@H](CCCNC(=N)N)NC(=O)[C@H](C)NC(=O)[C@@H](CCCNC3=O)NC(=O)[C@@H](C(C)C)NC(=O)[C@@H](Cc2ccccc2)NC1=O`, the outcome in the data set on HeLa [10], with HeLa [11], in the data set with HeLa [2], in the data set with HeLa [15] and with HeLa [16] was inactive. Further, the Activity in the data set with HeLa [7] is 10%; with HeLa [1], “Non-Toxic”; in the data set with NG108-15 [8], 30%; in the data set with NG108-15 [9] (in the assay text read “delta-opioid receptor” for “mu-opioid receptor”), 30%. In [12], the pIC50 is 5.16. The Stability result in data set [13] is given as “Stable”. Also, the result in the data set on HeLa [14], in the data set with HeLa [17] and in the data set with HeLa [18] was Active. Moreover, the pKd in data set [6] was 4.59.
